In ChEMBL document CHEMBL1156045, “Discovery of novel types of inhibitors of S-adenosylmethionine synthesis by virtual screening” (J Med Chem, 2009):
pKi: −log10 of the molar value. The source made the active and inactive calls. The rule behind the calls is not given here.

Legend:
Escherichia coli [1] = experiment: Inhibition of Escherichia coli MAT assessed as incorporation of L-[methyl-14C]methionine into S-adenosyl-methionine at 1 mM after 5 to 10 mins by scintillation counting
Method in brief: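 Screen: E. coli MAT (0.25 μM) preincubated 20 min at room temperature with 1 mM compound (15% DMSO final) in Tris·Cl pH 8.0/KCl/MgCl2. 1.5 volumes of reagents added (final 0.1 mM ATP, 0.1 mM [14C]methionine, 10 mM MgCl2). Run 5 min at 25° C, stopped with 25 mM EDTA; AdoMet on P-81 filters counted.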

[2] = Inhibition of Escherichia coli MAT assessed as incorporation of L-[methyl-14C]methionine into S-adenosyl-methionine after 5 to 10 mins by scintillation counting
Method in brief: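 Recombinant E. coli MAT (0.3 μM subunits) preincubated 20 min with inhibitor before substrates were added. Assay buffer was 50 mM Tris·Cl pH 8.0, 50 mM KCl, 10 mM MgCl2, 10 mM ATP and 0.5 mM L-[methyl-14C]methionine at 25 °C. Reactions were EDTA-quenched and AdoMet was captured on P-81 filters. Ki came from a nonlinear fit of fractional activity to the tight-binding equation.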

Escherichia coli [3] = experiment: Inhibition of Escherichia coli MAT assessed as time required to achieve half maximal enzyme inhibition at 200 uM after 5 to 10 mins by scintillation counting
Method in brief: (§1)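 Onset of inhibition: 0.3 μM MAT subunits (0.3 μM inhibitor) or 10 μM enzyme (200 μM inhibitor) incubated in 50 mM Tris·Cl, 50 mM KCl, 10 mM MgCl2 with 10 mM ATP or 1 mM L-methionine where present. Aliquots diluted into assay reagents at set times; [methyl-14C]AdoMet on P-81 filters counted.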

Saccharomyces cerevisiae = experiment: Antifungal activity against Saccharomyces cerevisiae RDY84 at 1 mM after overnight incubation by filter disk method; assay type: functional, organism-based
Method in brief: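 S. cerevisiae RDY84 (pdr1Δ pdr3Δ) lawn on YDP agar; 5 mm filter disk soaked with 1 mM compound in DMSO, or DMSO control, placed on freshly spread cells. Zone of growth inhibition measured after overnight incubation at 30° C.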

Escherichia coli [4] = experiment: Inhibition of Escherichia coli MAT assessed as lack of recovery of detectable enzyme activity at 0.3 uM up to 20 mins measured after 24 hrs of dialysis
NCI60 = experiment: Growth inhibition of human NCI60 cells up to 100 uM; assay type: functional, cell-based
Method in brief: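 Tested by NCI Developmental Therapeutics Program against the 60 tumour cell line panel in its standard protocol, concentrations up to 100 μM.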

Escherichia coli [5] = experiment: Inhibition of Escherichia coli MAT assessed as incorporation of L-[methyl-14C]methionine into S-adenosyl-methionine at 200 uM after 5 to 10 mins by scintillation counting in presence of ATP treated before addition of methionine; method in brief: as §1
[6] = test system: Methanocaldococcus jannaschii; experiment: Inhibition of Methanococcus jannaschii MAT at 1 mM treated for 20 mins before addition of substrate
Method in brief: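 M. jannaschii MAT (0.3 μM) preincubated 20 min with 0.1–1.0 mM compound, then assayed as for E. coli enzyme (0.1 mM ATP, 0.1 mM [14C]methionine) at 37° C. [14C]AdoMet on P-81 filters counted.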

Escherichia coli [7] = experiment: Antibacterial activity against Escherichia coli RP523 at 1 mM after overnight incubation by filter disk method; assay type: functional, organism-based
Method in brief: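 E. coli RP523 (hyperpermeable strain): ~30 μl overnight culture spread on LB agar; 5 mm filter disks soaked with 30 μl of 1 mM compound in DMSO, or DMSO control, placed on lawn. Zone of growth inhibition measured after overnight incubation at 37° C.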

Escherichia coli [8] = experiment: Inhibition of Escherichia coli MAT assessed as incorporation of L-[methyl-14C]methionine into S-adenosyl-methionine at 200 uM after 5 to 10 mins by scintillation counting in presence of methionine treated before addition of ATP; method in brief: as §1

| Compound | Activity (Escherichia coli [1]) | pKi [2] | Activity (Escherichia coli [3]) | Activity (Saccharomyces cerevisiae) | Activity (Escherichia coli [4]) | growth inhibition (GI) (NCI60) | Activity (Escherichia coli [5]) | inhibition [6] | Activity (Escherichia coli [7]) | Activity (Escherichia coli [8]) |
| --- | --- | --- | --- | --- | --- | --- | --- | --- | --- | --- |
| Cc1ccc(NC(=O)Nc2cccc(C(F)(F)F)c2)cc1NC(=O)Nc1cccc(C(F)(F)F)c1 | inactive |  |  |  |  |  |  |  |  |  |
| NS(=O)(=O)c1ccc(NC(=O)Nc2ccc(Cl)cc2[N+](=O)[O-])cc1 | Active | 8.16 | 20 min | inactive | Active | inactive | inactive | inactive | inactive | Active |
